Compound activity deposited in PubChem BioAssay by several laboratories.
This is a sample that favours compounds with a hit; in the whole collection about 2.5% have one here.
B2AR ag = agonists of human beta-2 adrenergic receptor inducing internalization; response, % (no concentration beside the values); Am2.2-beta2AR cells, FAP receptor internalization, flow cytometry; 340,000 compounds, 0.43% hits; AID 504454; P07550;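 active means response above a set limit, near 3 SD of response in nonfluorescent compounds, cut at about 42% in these data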
UHRF1 MBD2 ctr = blocks human UHRF1 binding to methylated DNA; UHRF1 binding to methylated oligo, TR-FRET; inhibition, % at 4.4 µM; 370,000 compounds, 0.75% hits; in the data active means inhibition above about 21%;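 further: UHRF1 SRA domain binding a hemimethylated CpG hairpin DNA probe; 0% = median of test compound wells and 100% = reference inhibitor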
ABHD5 PLIN5 PPI = blocks binding of human ABHD5 to perilipin-5; Q00G26+Q8WTS1; Split G. princeps luciferase complementation, luminescence, 4 h; inhibition, % at 4 µM; 360,000 compounds, 0.78% hits;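 active means inhibition above the mean inhibition across every tested compound plus 3 SD, cut at about 22% in these data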;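 further: 0% = DMSO only wells and the 100% control is not disclosed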
Arr AP2 block = human beta-arrestin and AP2 interaction inhibition; FITC-arrestin peptide / GST-AP2 beads, flow cytometry; AP2 beta2 appendage carries R879A mutation; inhibition, % at 10 µM; 340,000 compounds, 0.31% hits;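 active means inhibition above a set limit, near 3 SD of compounds lacking own fluorescence, cut at about 54% in these data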;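 further: plate controls were DMSO wells for no effect and 5 µM unlabelled arrestin peptide for full effect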
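test system = AP2 appendage R879A on GSH beads | buffer or medium = PBS plus Tween 20 (0.05%) and BSA (0.1%) | incubation = 12 min plus 1 h, RT | detection = bead flow cytometry, FITC channel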
MBD2 DNA inh = MBD2-methylated oligo binding inhibition | Q9UBB5 | TR-FRET, MBD2 binding to methylated oligonucleotide | inhibition, % at 4.4 µM | 370,000 compounds, 0.31% hits | AID 686964; in the data active means inhibition above about 13%
Target sequence (Q9UBB5 whole entry, looked up): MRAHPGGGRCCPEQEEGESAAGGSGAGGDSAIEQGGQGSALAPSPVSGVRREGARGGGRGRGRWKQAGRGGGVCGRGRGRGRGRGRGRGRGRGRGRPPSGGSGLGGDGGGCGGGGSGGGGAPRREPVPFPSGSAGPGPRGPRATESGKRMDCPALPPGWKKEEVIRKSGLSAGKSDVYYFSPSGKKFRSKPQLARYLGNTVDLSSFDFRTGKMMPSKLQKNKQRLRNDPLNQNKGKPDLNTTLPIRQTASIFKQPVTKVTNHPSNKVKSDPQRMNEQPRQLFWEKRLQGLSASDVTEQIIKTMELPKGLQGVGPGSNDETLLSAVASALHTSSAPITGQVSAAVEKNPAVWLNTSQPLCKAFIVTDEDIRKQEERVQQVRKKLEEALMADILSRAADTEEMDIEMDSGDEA
Rin1 Abl inh = inhibitors of human Rin1-Abl protein interaction. TR-FRET Rin1/Abl binding, biochemical. inhibition, % at 7.35 µM. 360,000 compounds, 0.4% hits; in the data active means inhibition above about 5%, passing the limit was not always enough
* = called active by the depositor; . = not tested or not shown.

SMILES	B2AR ag	UHRF1 MBD2 ctr	ABHD5 PLIN5 PPI	Arr AP2 block	MBD2 DNA inh	Rin1 Abl inh
O=C(Nc1cccc(C(=O)O)c1)Nc1ccc2c(c1)OCO2	2	-3	1	24	-2	-2
c1ccc2c(c1)ccn1c(Cc3ccsc3)c(C3CCCCC3)nc21	.	21*	-3	.	6	.
CCCCNC(=O)C(=O)NCc1ccncc1	1	-2	-11	-19	0	-3
CCCC/C=C1/[C@H](c2ccc(Cl)cc2)N(Cc2ccc3c(c2)OCO3)C2=N[C@H](c3ccccc3)CC(=O)N21	.	-1	.	.	5	.
O=C(C(=O)N1CCN(c2ccccc2)CC1)c1ccco1	.	-2	6	.	-3	.
O=C(CCCn1cnc([N+](=O)[O-])n1)Nc1ccc(Cl)c(Cl)c1	5	2	28*	1	0	3
COc1cc(OC)c2c(-c3ccccc3)cc(=O)oc2c1C(CCN1CCCC1)c1ccc2c(c1)OCO2 (centres undefined)	19	-3	22*	0	6	2
COC(=O)c1ccccc1NC1=C/C(=N\S(=O)(=O)c2ccc(C(=O)O)cc2)c2ccccc2C1=O	61*	.	-12	31	.	-1
COc1ccc(NC(=S)NN2CCN(C)CC2)cc1OC	1	22*	-4	7	-1	2
Cc1nc2sc(C(=O)NCc3ccc4c(c3)OCO4)c(N)c2c(C)c1Cl	.	0	.	.	3	.
CN1CCN(C2=C(Cl)C(=O)C(c3cnc(N4CCCCC4)s3)=C(Cl)C2=O)CC1	8	.	3	107*	.	-2
COc1ccc(S(=O)(=O)N2CCOCC2)cc1NC(=O)COc1ccccc1OC	3	-1	-1	5	6	2
O=C1c2ccccc2-c2ccc(P(=O)(O)O)cc21	.	4	.	.	-2	.
O=C(CCc1nc2ccccc2c(=O)[nH]1)Nc1cc(Cl)ccc1N1CCCC1	7	32*	-5	4	3	-3
CC(C)COC(=O)c1ccccc1OC(=O)c1ccncc1	-7	25*	4	7	10	1
Cc1cc(CN(C)C(=O)CC2C(=O)NCCN2Cc2ccc(F)c(F)c2)on1 (centres undefined)	1	-2	-2	8	-2	3
Cn1c(NC(=O)/C=C\c2ccccc2)cc(=O)n(C)c1=O	-29	26*	1	-2	0	1
Cc1ccc2nc(-c3ccc(F)cc3)c(Cc3cccc(Cl)c3)n2c1	.	66*	-7	.	-5	2
Cc1cccn2c(=O)c3cc(C(=O)NC4CCCCC4)c(=N)n(Cc4ccc(F)cc4)c3nc12	78*	1	-6	6	-2	1
CCN(CC)C(=O)CC[C@@H]1CC[C@]2(CCCN(Cc3ccncc3)C2)O1	.	-3	.	.	2	.
Cc1nnc(SCCn2c(N3CCN(C)CC3)nc3c2c(=O)[nH]c(=O)n3C)s1	1	1	-2	-5	1	0
CCCCNS(=O)(=O)c1ccc2nc(-c3cccnc3)cc(C(=O)NCCCOC)c2c1	-5	2	1	-6	1	-5
COc1ccc(S(=O)(=O)NCc2ccco2)c2ccccc12	4	6	23*	-5	-1	-3
CSc1ncc(CN2CCCC(C(=O)Nc3ccc(-c4ccco4)cc3)C2)cn1 (centres undefined)	14	0	35*	29	-6	5
COc1ccc2cc(C(=O)C3CCCN(C(=O)c4cccnc4)C3)ccc2c1 (centres undefined)	-7	-3	-6	21	-2	-12
SMILES	B2AR ag	UHRF1 MBD2 ctr	ABHD5 PLIN5 PPI	Arr AP2 block	MBD2 DNA inh	Rin1 Abl inh
Cc1cc(C)n(-c2nc(NC(C)(C)C)nc(NC(C)(C)C)n2)n1	-2	-3	-5	-12	-2	0
CCC(C)(C)n1nnnc1CN(Cc1ccco1)Cc1cc2cc3c(cc2[nH]c1=O)OCO3	0	.	23*	-10	.	-4
CCn1c(SCc2c(F)cccc2F)nc2sc3c(c2c1=O)CCCC3	.	2	.	.	-2	.
Cc1ccc[n+](CC(=O)Nc2cc(C(F)(F)F)ccc2Cl)c1	4	0	-8	-10	0	-1
CC(C)Cc1ccc(S(=O)(=O)N2CCOCC2)cc1	-2	1	-2	-14	2	2
Cc1ccc(/C=C/S(=O)(=O)NCC(=O)OCC(=O)Nc2ccc(C(N)=O)cc2)cc1	8	23*	3	-4	4	4
CN(C)c1ccc(N=Nc2ccc(C(=O)O)cc2)cc1	1	29*	-7	7	0	-5
COCCCN1C(=O)[C@H](CC(=O)NCc2ccc(OC)c(OC)c2)[C@]2(C(=O)OC)CCCCC=C12	.	-1	.	.	-6	.
CC1=NNC(=O)C1CCC(=O)N/N=C/c1ccc(Cl)cc1 (centres undefined)	9	3	0	8	1	1
Cc1ccc(-c2csc3nc(C)n(N)c(=O)c23)o1	-2	7	5	3	-4	-1
CC(C)CNC(=O)OCc1cn(Cc2ccccc2Cl)nn1	.	-1	.	.	3	.
Cn1cnnc1SCC(=O)Nc1sc2c(c1C(N)=O)CCC2	3	25*	-10	9	10	-1
CN(C)S(=O)(=O)c1cccc(N=C2NN=C(c3ccccc3)CS2)c1	.	-3	.	.	2	.
O=C(O)c1ccc(N/N=C/c2cc3cc4c(cc3nc2Cl)OCCO4)cc1	45*	-4	-1	17	-3	-3
O=[N+]([O-])c1ccc(Cl)cc1Sc1nc2ccccc2o1	-28	3	4	0	5	0
Fc1ccc(NC2CCC23CCC(c2ccccc2)CC3)cc1C(F)(F)F (centres undefined)	.	-2	.	.	-7	.
O=C1c2cccc3cccc(c23)C(=O)N1c1ccc2ncccc2c1	70*	-8	3	10	0	-9
CN(C)CCNC(=O)CN1C(=O)CSc2ccc(S(=O)(=O)N3CCCCC3)cc21	8	0	0	-6	4	3
Cc1cc(CN2CCCC(CO)(Cc3cccc(Cl)c3)C2)n[nH]1 (centres undefined)	2	24*	8	2	3	3
CCc1ccc(NC(=O)c2cnc3scc(C)n3c2=O)cc1	-13	46*	-1	1	1	1
CC(=O)NC1=NC(=O)/C(=C/c2cc(C)n(-c3cccc(C(=O)O)c3)c2C)S1	-2	45*	-18	-10	9	2
CCCC1CCC2(CCC(=O)N2CCSc2ccccc2)CC1 (centres undefined)	.	-2	.	.	-5	.
N#CC1=C(N)n2c(s/c(=C\c3ccco3)c2=O)=C(C#N)C1c1ccco1 (centres undefined)	-14	41*	23*	11	12	0
